Compound activity (PubChem BioAssay)
CHOP inhibitor: CHOP inhibition in unfolded protein response; CHO-K1 CHOP-promoter luciferase, tunicamycin-induced, 15-18 h; inhibition, % at 10 µM; 220,000 tested, 3.8% active;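 active means compounds that reduced the stress-induced luciferase reporter signal by more than about 70% of percent inhibition, limit read from the data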;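 further: 0% = tunicamycin plus vehicle and 100% = wells without tunicamycin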
UPR XBP1 act: adaptive UPR (XBP1) activation; CHO-XBP1 luciferase reporter, IRE1-XBP1 UPR activation, luminescence; percent of tunicamycin response, DMSO as zero; activation, % at 20 µM; 330,000 tested, 0.33% active;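 active means versus positive control, 20 µM dose yields 30% or more activation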;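 further: 100% = tunicamycin at 10 µg/mL and 0% = DMSO only wells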
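Material: CHO cell line with stable XBP1 luciferase reporter; buffer or medium: F12 medium containing 10% fetal bovine serum; compound: single point, 20 µM final compound, 1% DMSO; incubation: 6 h treatment, 37 °C; measured by: glow luminescence from Steady-Glo reagent; evaluation: activation, % of tunicamycin; control set: tunicamycin high, DMSO low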
TLR9-MyD88 block: blocks human TLR9 binding to MyD88 | CHO BLA complementation TLR9-MyD88, CCF4 FRET ratio | inhibition, % at 4.98 µM | 340,000 tested, 0.21% active | AID 504734;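 active means inhibition above the mean over all tested compounds plus 3 SD, cut at about 21% in these data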;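 further: 0% = DMSO only wells and 100% = clavulanate BLA inhibitor control wells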
UPR CHOP act: activators of apoptotic arm of unfolded protein response (CHOP). CHO-CHOP luciferase reporter, UPR activation, luminescence; percent of tunicamycin response over DMSO baseline. activation, % at 10 µM. 330,000 tested, 0.34% active;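 active means at 10 µM dose, activation of 40% or more, normalized to positive control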;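 further: 100% = tunicamycin at 10 µg/mL and 0% = DMSO alone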
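assay system = CHO CHOP reporter cells | amount = 500 CHO-CHOP cells per well | buffer or medium = F12 with 10% FBS | incubation = 16-18 h cell attachment, then 6 h compound exposure, 37 °C | detection = luminescence read with Steady-Glo | read-out = percent activation relative to tunicamycin control | controls = tunicamycin high control, DMSO low control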
TLR4 MyD88 comp: inhibitors of human TLR4-MyD88 binding; O00206+Q99836; HeLa CL3-4 TLR4/MyD88 BLA complementation, FRET ratio; inhibition, % at 8.4 µM; 200,000 tested, 0.18% active; AID 861; in the data active means inhibition above about 25%;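 further: 0% = vehicle and 100% = reference inhibitor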
NOD2 RIPK2 PPI: NOD2-RIPK2 protein interaction inhibition; CHO BLA complementation NOD2-RIPK2, CCF4 ratio; inhibition, % at 4.98 µM; 360,000 tested, 0.38% active; O43353; in the data active means inhibition above about 21%;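 further: 0% = vehicle only and 100% = reference blocker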
CHOP inh conf: confirmation of CHOP induction inhibitors. inhibition, % at 10 µM. CHO-CHOP promoter luciferase reporter, tunicamycin-induced, luminescence. shares compounds with CHOP inhibitor. 2,100 tested, 45% active;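 active means mean of three repeat readings of reporter signal inhibition above a set limit, cut at about 70% in these data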;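 further: 0% = tunicamycin plus vehicle and 100% = wells lacking tunicamycin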
Starred values were filed as active, the others as inactive; . = not tested or not shown. This excerpt belongs to a sample that is enriched for hits.

SMILES	CHOP inhibitor	UPR XBP1 act	TLR9-MyD88 block	UPR CHOP act	TLR4 MyD88 comp	NOD2 RIPK2 PPI	CHOP inh conf
CC(C)CC(=O)/C=C/n1c(=S)oc2ccccc21	108.0*	.	-15.8	.	1.5	-1.1	42.4
C=Cc1ccc(Cn2c(C)c(C(=O)NCc3cccc(C)c3)sc2=O)cc1	.	.	.	.	.	-0.1	.
CCOC(=O)c1c(C)[nH]c(O)c1C=Nc1ccc(Cl)cc1	103.4*	0.1	-7.3	3.3	7.4	-1.4	110.4*
Clc1ccccc1CN(Cc1ccccc1)c1ncnc2nc[nH]c12	106.5*	-0.8	12.8	-0.1	8.5	9.4	39.3
Nc1nc(-c2ccccc2)c(CCCOc2ccc(NC(=O)CBr)cc2)c(=O)[nH]1	.	.	2.1	.	.	-9.7	.
CSc1c(CC(=O)NCCCO)n(Cc2ccccc2)c2ccccc12	.	-2.5	-5.0	0.2	.	-3.2	.
Cc1cc(C(=O)NC2CCCN(Cc3ccccc3F)C2)n[nH]1 (centres undefined)	.	-3.8	-4.4	0.4	.	5.8	.
CC1CCc2nc(NC(=O)CSc3nc4ccccc4o3)sc2C1 (centres undefined)	96.7*	-8.5	10.8	-1.6	8.2	-1.5	22.6
CCOc1ccc(NC(=O)Cn2cncc2-c2ccc([N+](=O)[O-])cc2)cc1	66.4	.	-3.6	.	0.3	-5.9	.
O=C(COc1ccc(Cl)cc1Cl)Nc1ccccn1	100.0*	-6.5	-6.1	-9.0	-9.8	5.8	91.9*
O=C(NCc1cc(C(F)(F)F)ccc1Cl)c1cccc2c1C(=O)c1ccc(N3CCCCC3)cc1S2(=O)=O	.	-0.6	2.1	3.5	.	-3.4	.
Cc1cccnc1NC(=O)c1c(O)c2ccccc2n(C)c1=O	97.9*	-1.2	1.9	1.9	-5.0	-10.7	99.6*
CCOC(=O)c1sc(NC(=O)c2cc(-c3ccc(C)cc3)nc3ccccc23)c(C#N)c1C	61.2	0.3	-0.1	-2.8	9.7	3.9	.
N#CC1=C(N)C2=CCCC[C@H]2[C@H](c2ccc(Br)cc2)C1(C#N)C#N	99.3*	.	2.5	.	6.3	3.1	23.7
COc1cc(NC(=O)CC(C)C)ccc1NC(=O)c1ccco1	.	4.3	7.8	2.4	17.0	-2.8	.
CC(C)(C)OC(=O)N[C@@H](Cc1ccccc1)c1nnc(S(=O)(=O)Cc2ccccc2)o1	108.8*	-5.0	.	-10.0	14.0	.	125.0*
Cc1oc2ccc(NS(=O)(=O)c3ccc(C(C)(C)C)cc3)cc2c1C(=O)Nc1ccccc1	107.0*	-3.8	-1.1	2.7	17.8	3.0	45.3
NC(=S)N=Nc1c(O)[nH]c2c(Br)cc(Br)cc12	98.2*	-1.5	.	1.7	-13.0	-0.9	7.0
Cc1ccccc1S(=O)(=O)NC(=O)C1(C)CCN1C(=O)c1ccccc1CCc1ccccc1 (centres undefined)	.	.	.	.	.	-1.0	.
Cc1sc(NC(=O)c2ccccc2)c(C(c2ccc(Cl)cc2)N2CCN(CCO)CC2)c1C (centres undefined)	104.2*	1.6	-14.6	0.3	3.9	8.4	2.1
O=C(O)c1cccc(COc2ccccc2Cl)c1	103.9*	-7.2	-10.3	-10.2	.	-9.9	132.0*
Cc1cc(C)nc(Nc2nc3ccccc3[nH]2)n1	-14.0	-0.1	-0.8	4.3	0.6	-6.3	.
O=[N+]([O-])c1cc(S(=O)(=O)N2CCCC2)ccc1O	-59.5	-1.8	6.4	1.9	-11.8	-14.8	.
O=[N+]([O-])c1ccc(NCc2ccc(Cl)cc2)nc1	-11.5	-1.8	-10.6	1.1	.	-14.8	.
O=C(O)CCN1C(=O)/C(=C/c2cn(-c3ccccc3)nc2-c2cccs2)SC1=S	102.2*	-1.7	1.1	-1.2	8.9	-2.8	-4.1
SMILES	CHOP inhibitor	UPR XBP1 act	TLR9-MyD88 block	UPR CHOP act	TLR4 MyD88 comp	NOD2 RIPK2 PPI	CHOP inh conf
Cc1ccccc1S(=O)(=O)c1c(C)cc(C)n(C(C)C)c1=O	39.2	-0.6	7.3	3.7	5.8	5.3	.
CCN1CCN(c2cc(C)c3cc(NC(=S)N4CCN(c5ccc(F)cc5)CC4)ccc3n2)CC1	106.0*	0.2	1.6	4.6	-1.7	-2.4	-8.9
CC1CN(S(=O)(=O)c2cccc(C(=O)OC/C(O)=C(\C#N)c3nc4ccccc4[nH]3)c2)CC(C)O1 (centres undefined)	105.8*	-0.6	2.7	1.5	7.5	0.5	29.0
O=C(c1ccc(COc2ccc(Cl)cc2)o1)N1N=C(C(F)F)CC1(O)C(F)F (centres undefined)	108.5*	-2.4	14.7	-1.0	-3.2	-5.6	130.0*
COc1ccccc1-c1cnc(C(O)c2ccc(C(C)(C)C)cc2)[nH]1 (centres undefined)	.	.	.	.	.	-4.8	.
CCOc1ccc(-c2c(C(=O)N/N=C(\C)c3ccco3)nnn2-c2nonc2N)cc1	.	-1.8	0.2	-0.1	.	-7.3	.
Cc1ccc2nc(SC(C(=O)Nc3ccc(F)cc3)c3ccccc3)[nH]c2c1 (centres undefined)	106.4*	-2.4	-9.4	1.9	5.2	-0.1	55.8
O=C(Nc1cccnc1)NC1CCCCC1	-14.2	-0.3	-5.0	-0.9	0.1	2.7	.
COc1cc(C(=O)Nc2cccc(NC(=O)c3cccs3)c2)cc(OC)c1OC	.	2.5	-0.4	0.3	.	-49.4	.
Cc1ccc(-n2c(C)cc(C3N=C(N)Nc4nc5ccccc5n43)c2C)c(C)c1 (centres undefined)	100.0*	-0.3	1.4	-1.7	-1.7	-1.4	61.8
COc1c(O)ccc(C2NC(=O)NC(C)=C2C(=O)Nc2ccccc2C)c1[N+](=O)[O-] (centres undefined)	22.3	-2.4	0.3	-1.6	-19.0	2.7	.
CN(C)C(=O)COc1ccc2ccc(=O)oc2c1	23.0	1.0	0.9	0.5	-6.8	11.7	.
Fc1ccccc1NC(=S)N1CCN(Cc2ccccc2)CC1	16.0	-2.8	10.5	-1.5	-9.7	-1.4	.
O=C(CSc1ncnc2nc[nH]c12)N1CCOCC1	-6.2	-1.3	-3.1	-1.6	-10.6	-10.6	.
C=CCOC(=O)C1=C(C)NC(C)=C(C(=O)OCC=C)C1/C=C/c1ccccc1	100.2*	-1.5	-12.5	-0.1	-6.5	-6.2	104.9*
CC1(c2ccc(OC(F)F)cc2)NC(=O)N(CC(=O)Nc2ccccc2)C1=O (centres undefined)	.	10.1	-3.6	4.3	.	0.0	.
CCCc1nnc(NC(=O)c2cn(CC)c3cc(N4CCN(C)CC4)c(F)cc3c2=O)s1	-12.7	-4.4	.	2.6	.	-11.8	.
COc1ccc(S(=O)(=O)N2CCCCC2)cc1NC(=O)c1ccc(CS(C)(=O)=O)cc1	.	0.9	-3.6	2.8	.	0.7	.
Cc1sc(NC(=O)Cn2c(=O)oc3ccccc32)nc1-c1ccc(Cl)cc1	98.3*	-2.8	2.7	0.1	-21.4	0.1	33.6
